Data taken from ChEMBL document CHEMBL4038284, “Synthesis of novel quinoline-based 4,5-dihydro-1H-pyrazoles as potential anticancer, antifungal, antibacterial and antiprotozoal agents” (Eur J Med Chem, 2017).
Converted amounts (≈) assume the structure as drawn.

Experiments:
Neisseria gonorrhoeae = experiment: Antibacterial activity against beta lactamase positive Neisseria gonorrhoeae ATCC 31426 by oxidase test; assay type: functional
In short: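 Agar dilution MIC on GC agar with 1% isovitalex containing increasing compound concentrations. Plates inoculated with about 1×10^4 CFU (5 µL). MIC is the lowest concentration that inhibited growth, with growth confirmed by oxidase test. Run in duplicate, repeated at least three times.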

U-937 = experiment: Cytotoxicity against human U937 cells after 72 hrs by MTT assay; assay type: cell-based; conditions: u-937, 72 h
In short: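 Exponentially growing U-937 at 1 × 10^5 cells/mL in RPMI-1640 with 10% FBS were exposed to 200, 50, 12.5 and 3.125 µg/mL for 72 h at 37 °C, 5% CO2. MTT for 3 h, stopped with isopropanol/SDS, formazan read at 570 nm, blank-corrected. LC50 by Probit from % viability against untreated cells. Triplicate, at least two independent experiments.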

Plasmodium falciparum = experiment: Antiplasmodial activity against chloroquine-sensitive Plasmodium falciparum 3D7 assessed as reduction in parasitic LDH activity after 48 hrs by Malstat reagent based […] method; assay type: functional; conditions: 3D7, 48 h
In short: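 Unsynchronized P. falciparum 3D7 at 0.5% parasitemia and 1% hematocrit in RPMI with 3% Albumax II. Exposed to 100, 25, 6.25 and 1.56 µg/mL for 48 h at 37 °C under 90% N2/5% CO2/5% O2. After three freeze-thaw cycles, LDH measured with Malstat and NBT/PES, 1 h in the dark, read at 650 nm. IC50 by Probit; triplicate, ≥2 experiments.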

Candida albicans [1] = experiment: Growth inhibition of Candida albicans ATCC 10231 at 15.62 ug/ml incubated for 48 hrs under dark condition by broth microdilution method relative to control; assay type: functional; conditions: ATCC 10231, 48 h, read-out: GI
In short: (§1)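 CLSI M27-A3 broth microdilution in RPMI-1640, DMSO ≤1%. Inoculum 1-5 × 10^3 CFU/mL. Incubated 48 h at 30 °C, dark. % inhibition = 100 − (OD405 test − sterility control)/(OD405 growth control − sterility control), with growth and sterility control wells. Triplicate.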

Candida albicans [2] = experiment: Antifungal activity against Candida albicans ATCC 10231 incubated for 48 hrs under dark condition by broth microdilution method; assay type: functional; conditions: ATCC 10231, 48 h
In short: (§2)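 CLSI M27-A3 broth microdilution in RPMI-1640, DMSO ≤1%, compounds at 250-0.98 µg/mL final. Inoculum 1-5 × 10^3 CFU/mL. Incubated 48 h at 30 °C in a moist dark chamber, read at OD405. MIC80 and MIC50 taken from % inhibition dose-response curves (mean ± SEM, triplicate). Amphotericin B was the positive control.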

Trypanosoma cruzi = experiment: Antitrypanosomal activity against Trypanosoma cruzi Tulahuen intracellular amastigote harboring LacZ infected in human U937 cells after 72 hrs by CPRG/Nonidet reagent based spectrophotometric method; assay type: functional, cell-based; conditions: U-937, 72 h
In short: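 U-937 cells at 2.5 × 10^5 cells/mL in RPMI-1640 with 10% serum and 0.1 µg/mL PMA were infected with β-galactosidase-transfected Tulahuen epimastigotes at 5 parasites per cell. Infected cells were exposed to 50, 12.5, 3.125 and 0.78 µg/mL for 72 h. CPRG (100 uM) and 0.1% Nonidet P-40 were added for 3 h, read at 570 nm. EC50 by Probit. Triplicate, at least two experiments; benznidazole as reference.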

Cryptococcus neoformans [3] = experiment: Growth inhibition of Cryptococcus neoformans ATCC 32264 at 15.62 ug/ml incubated for 48 hrs under dark condition by broth microdilution method relative to control; assay type: functional; conditions: ATCC 32264, 48 h, read-out: GI; in short: as §1
Staphylococcus aureus [4] = experiment: Antibacterial activity against methicillin-resistant Staphylococcus aureus ATCC 43300 after 24 hrs by resazurin dye based microdilution assay; assay type: functional; conditions: ATCC 43300, 24 h
In short: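 Broth microdilution in Mueller Hinton broth, inoculum 5 × 10^5 – 8 × 10^5. Compound stocks diluted in MHB with 5% DMSO and 0.1% Tween 80. Incubation 24 h at 35-37 °C. MIC is the lowest concentration with visible growth inhibition and/or by resazurin (1 mg/mL) read-out. Gentamicin as control. Run in duplicate, replicated at least three times.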

Candida albicans [5] = experiment: Growth inhibition of Candida albicans ATCC 10231 at 31.25 ug/ml incubated for 48 hrs under dark condition by broth microdilution method relative to control; assay type: functional; conditions: ATCC 10231, 48 h, read-out: GI; in short: as §1
Klebsiella pneumoniae [6] = experiment: Antibacterial activity against carbapenemase positive Klebsiella pneumoniae BAA 1705 after 24 hrs by resazurin dye based microdilution assay; assay type: functional; conditions: BAA 1705, 24 h
In short: (§3)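 MIC taken as the lowest concentration giving visible inhibition and/or by resazurin (1 mg/mL). Gentamicin was the control. Run in duplicate, repeated at least three times.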

Staphylococcus aureus [7] = experiment: Antibacterial activity against methicillin-sensitive Staphylococcus aureus ATCC 25923 after 24 hrs by resazurin dye based microdilution assay; assay type: functional; conditions: ATCC 25923, 24 h; in short: as §3
Cryptococcus neoformans [8] = experiment: Growth inhibition of Cryptococcus neoformans ATCC 32264 at 7.8 ug/ml incubated for 48 hrs under dark condition by broth microdilution method relative to control; assay type: functional; conditions: ATCC 32264, 48 h, read-out: GI; in short: as §1
Cryptococcus neoformans [9] = experiment: Growth inhibition of Cryptococcus neoformans ATCC 32264 at 3.4 ug/ml incubated for 48 hrs under dark condition by broth microdilution method relative to control; assay type: functional; conditions: ATCC 32264, 48 h, read-out: GI
Escherichia coli = experiment: Antibacterial activity against Escherichia coli ATCC 25922 after 24 hrs by resazurin dye based microdilution assay; assay type: functional; conditions: ATCC 25922, 24 h; in short: as §3
Cryptococcus neoformans [10] = experiment: Antifungal activity against Cryptococcus neoformans ATCC 32264 incubated for 48 hrs under dark condition by broth microdilution method; assay type: functional; conditions: ATCC 32264, 48 h; in short: as §2
Cryptococcus neoformans [11] = experiment: Growth inhibition of Cryptococcus neoformans ATCC 32264 at 62.5 ug/ml incubated for 48 hrs under dark condition by broth microdilution method relative to control; assay type: functional; conditions: ATCC 32264, 48 h, read-out: GI; in short: as §1
Candida albicans [12] = experiment: Growth inhibition of Candida albicans ATCC 10231 at 125 ug/ml incubated for 48 hrs under dark condition by broth microdilution method relative to control; assay type: functional; conditions: ATCC 10231, 48 h, read-out: GI; in short: as §1
Leishmania panamensis = experiment: Antileshmanial activity against EpiR/GFP fused Leishmania panamensis MHOM/CO/87/UA140 intracellular amastigotes infected in human […] cells after 72 hrs by flow cytometric method; assay type: functional, cell-based; conditions: MHOM/CO/87/UA140, 72 h
In short: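 PMA-treated U-937 cells (3 × 10^5 cells/mL) infected with stationary-phase GFP L. panamensis promastigotes (15:1), 3 h at 34 °C, then washed. After 24 h, compounds added at 50, 12.5, 3.125 and 0.78 µg/mL for 72 h at 37 °C. EC50 by Probit; triplicate, two experiments.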

Cryptococcus neoformans [13] = experiment: Growth inhibition of Cryptococcus neoformans ATCC 32264 at 125 ug/ml incubated for 48 hrs under dark condition by broth microdilution method relative to control; assay type: functional; conditions: ATCC 32264, 48 h, read-out: GI; in short: as §1
Candida albicans [14] = experiment: Growth inhibition of Candida albicans ATCC 10231 at 3.4 ug/ml incubated for 48 hrs under dark condition by broth microdilution method relative to control; assay type: functional; conditions: ATCC 10231, 48 h, read-out: GI
Staphylococcus aureus [15] = experiment: Antibacterial activity against vancomycin-intermediate Staphylococcus aureus after 24 hrs by resazurin dye based microdilution assay; assay type: functional; in short: as §3
Candida albicans [16] = experiment: Growth inhibition of Candida albicans ATCC 10231 at 7.8 ug/ml incubated for 48 hrs under dark condition by broth microdilution method relative to control; assay type: functional; conditions: ATCC 10231, 48 h, read-out: GI; in short: as §1
Pseudomonas aeruginosa = experiment: Antibacterial activity against Pseudomonas aeruginosa ATCC 27853 after 24 hrs by resazurin dye based microdilution assay; assay type: functional; conditions: ATCC 27853, 24 h; in short: as §3
Klebsiella pneumoniae [17] = experiment: Antibacterial activity against ESBL positive Klebsiella pneumoniae ATCC 700603 after 24 hrs by resazurin dye based microdilution assay; assay type: functional; conditions: Klebsiella pneumoniae, 700603, 24 h; in short: as §3
Cryptococcus neoformans [18] = experiment: Growth inhibition of Cryptococcus neoformans ATCC 32264 at 250 ug/ml incubated for 48 hrs under dark condition by broth microdilution method relative to control; assay type: functional; conditions: ATCC 32264, 48 h, read-out: GI; in short: as §1
Cryptococcus neoformans [19] = experiment: Growth inhibition of Cryptococcus neoformans ATCC 32264 at 31.25 ug/ml incubated for 48 hrs under dark condition by broth microdilution method relative to control; assay type: functional; conditions: ATCC 32264, 48 h, read-out: GI; in short: as §1
Candida albicans [20] = experiment: Growth inhibition of Candida albicans ATCC 10231 at 250 ug/ml incubated for 48 hrs under dark condition by broth microdilution method relative to control; assay type: functional; conditions: ATCC 10231, 48 h, read-out: GI; in short: as §1
Candida albicans [21] = experiment: Growth inhibition of Candida albicans ATCC 10231 at 62.5 ug/ml incubated for 48 hrs under dark condition by broth microdilution method relative to control; assay type: functional; conditions: ATCC 10231, 48 h, read-out: GI; in short: as §1

| SMILES | MIC (Neisseria gonorrhoeae) [µg/mL] | LC50 (U-937) [µg/mL] | EC50 (Plasmodium falciparum) [µg/mL] | inhibition of growth at 15.62 µg/mL (Candida albicans [1]) [%] | MIC50 (Candida albicans [2]) [µg/mL] | MIC80 (Candida albicans [2]) [µg/mL] | EC50 (Trypanosoma cruzi) [µg/mL] | inhibition of growth at 15.62 µg/mL (Cryptococcus neoformans [3]) [%] | MIC (Staphylococcus aureus [4]) [µg/mL] | inhibition of growth at 31.25 µg/mL (Candida albicans [5]) [%] | MIC (Klebsiella pneumoniae [6]) [µg/mL] | MIC (Staphylococcus aureus [7]) [µg/mL] | inhibition of growth at 7.8 µg/mL (Cryptococcus neoformans [8]) [%] | inhibition of growth at 3.4 µg/mL (Cryptococcus neoformans [9]) [%] | MIC (Escherichia coli) [µg/mL] | MIC50 (Cryptococcus neoformans [10]) [µg/mL] | MIC80 (Cryptococcus neoformans [10]) [µg/mL] | inhibition of growth at 62.5 µg/mL (Cryptococcus neoformans [11]) [%] | inhibition of growth at 125 µg/mL (Candida albicans [12]) [%] | EC50 (Leishmania panamensis) [µg/mL] | further results |
| --- | --- | --- | --- | --- | --- | --- | --- | --- | --- | --- | --- | --- | --- | --- | --- | --- | --- | --- | --- | --- | --- |
| COc1cc(C2=NN(c3ccccc3)C(c3cccc(Nc4ccnc5cc(Cl)ccc45)c3)C2)cc(OC)c1OC (stereo not given) | > 1000 | > 200 | 15.5 (≈ 27.4 µM) | 11.6 | 250 (≈ 442 µM) | ≥ 250 | 21.6 (≈ 38.2 µM) | 0.13 | > 1000 | 13.4 | > 1000 | > 1000 | 0 | 0 | > 1000 | 250 (≈ 442 µM) | ≥ 250 | 16.2 | 42.3 | 13.4 (≈ 23.7 µM) | inhibition of growth at 125 µg/mL (Cryptococcus neoformans [13]): 18.3%; inhibition of growth at 3.4 µg/mL (Candida albicans [14]): 4.16%; MIC (Staphylococcus aureus [15]): > 1000 µg/mL; inhibition of growth at 7.8 µg/mL (Candida albicans [16]): 6.63%; MIC (Pseudomonas aeruginosa): > 1000 µg/mL; MIC (Klebsiella pneumoniae [17]): > 1000 µg/mL; inhibition of growth at 250 µg/mL (Cryptococcus neoformans [18]): 58.6%; inhibition of growth at 31.25 µg/mL (Cryptococcus neoformans [19]): 1.65%; inhibition of growth at 250 µg/mL (Candida albicans [20]): 60.5%; inhibition of growth at 62.5 µg/mL (Candida albicans [21]): 23.4% |
| Cc1ccc(C2=NN(c3cc(Cl)cc(Cl)c3)C(c3cccc(Nc4ccnc5cc(Cl)ccc45)c3)C2)cc1 (stereo not given) | > 1000 | > 200 | 65.2 (≈ 117 µM) | 0 | ≥ 250 | ≥ 250 | 49.2 (≈ 88.3 µM) | 1.85 | > 1000 | 0 | > 1000 | > 1000 | 1.15 | 0 | > 1000 | ≥ 250 | ≥ 250 | 8.02 | 3.88 | 18.1 (≈ 32.5 µM) | inhibition of growth at 125 µg/mL (Cryptococcus neoformans [13]): 15.3%; inhibition of growth at 3.4 µg/mL (Candida albicans [14]): 0%; MIC (Staphylococcus aureus [15]): > 1000 µg/mL; inhibition of growth at 7.8 µg/mL (Candida albicans [16]): 0%; MIC (Pseudomonas aeruginosa): > 1000 µg/mL; MIC (Klebsiella pneumoniae [17]): > 1000 µg/mL; inhibition of growth at 250 µg/mL (Cryptococcus neoformans [18]): 40.9%; inhibition of growth at 31.25 µg/mL (Cryptococcus neoformans [19]): 6.71%; inhibition of growth at 250 µg/mL (Candida albicans [20]): 17.9%; inhibition of growth at 62.5 µg/mL (Candida albicans [21]): 0% |
